Measurements from different studies.
Protocols differ between the studies behind these lines.
Target: Ephrin type-A receptor 3 (EPHA3, Homo sapiens, UniProt P29320)
Sequence (P29320 21-983, as in one of the studies): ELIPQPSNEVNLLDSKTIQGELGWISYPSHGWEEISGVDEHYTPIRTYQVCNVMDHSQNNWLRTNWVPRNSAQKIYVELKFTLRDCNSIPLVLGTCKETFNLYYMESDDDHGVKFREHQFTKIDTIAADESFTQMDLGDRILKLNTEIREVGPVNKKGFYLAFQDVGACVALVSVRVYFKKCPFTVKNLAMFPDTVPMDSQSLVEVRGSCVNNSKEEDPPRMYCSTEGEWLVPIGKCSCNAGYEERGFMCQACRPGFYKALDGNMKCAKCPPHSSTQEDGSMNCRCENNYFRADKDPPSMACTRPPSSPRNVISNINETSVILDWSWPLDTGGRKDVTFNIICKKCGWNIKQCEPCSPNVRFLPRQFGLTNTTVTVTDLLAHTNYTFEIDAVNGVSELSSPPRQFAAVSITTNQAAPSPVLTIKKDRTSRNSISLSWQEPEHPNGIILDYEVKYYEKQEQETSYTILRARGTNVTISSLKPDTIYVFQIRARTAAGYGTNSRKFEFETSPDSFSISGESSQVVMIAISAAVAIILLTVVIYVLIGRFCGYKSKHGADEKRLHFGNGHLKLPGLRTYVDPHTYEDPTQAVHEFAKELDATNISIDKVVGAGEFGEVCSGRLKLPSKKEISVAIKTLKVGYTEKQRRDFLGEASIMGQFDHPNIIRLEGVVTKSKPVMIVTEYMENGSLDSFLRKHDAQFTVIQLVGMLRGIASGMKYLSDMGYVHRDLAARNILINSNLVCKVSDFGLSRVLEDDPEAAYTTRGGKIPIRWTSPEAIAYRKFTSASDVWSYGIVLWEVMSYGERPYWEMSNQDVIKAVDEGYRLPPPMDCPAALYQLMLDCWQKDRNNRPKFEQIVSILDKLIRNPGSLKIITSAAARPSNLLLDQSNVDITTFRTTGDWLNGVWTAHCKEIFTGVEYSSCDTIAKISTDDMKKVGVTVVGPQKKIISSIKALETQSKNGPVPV

| SMILES | effect on | method | concentration | remaining binding [%] |
| --- | --- | --- | --- | --- |
| COc1cnc(Nc2cccc(S(N)(=O)=O)c2)nc1N1CCN(c2ccccc2)CC1 | binding | competition with immobilised ligand | 1 µM | 73 |
| CN(CCCC(F)(F)F)c1nccc(-c2cnn3ncccc23)n1 | binding |  | 1 µM | 100 |
| FC(F)(F)Oc1cccc(-c2cnc3ccc(-c4ccncc4)nn23)c1 | cell-free assay | competition with immobilised ligand | 5 µM | 76 |
| COc1ccc2c(O[C@@H]3C[C@H]4C(=O)N[C@]5(C(=O)O)CC5/C=C\CCCCC[C@H](NC(=O)OC5CCCC5)C(=O)N4C3)cc(-c3csc(NC(=O)C(C)C)n3)nc2c1C (some centres unmarked) | cell-free assay | competition with immobilised ligand | 1 µM | 97 |
| C[C@@H]1CCN(c2nccc(-c3cnn4ncccc34)n2)C1 | binding |  | 1 µM | 61 |
| CCN1CCN(Cc2ccc(C(=O)Nc3ccc(C)c(Oc4ccc5c(c4)CC(=O)N5)c3)cc2C(F)(F)F)CC1 | binding | competition with immobilised ligand | 1 µM | 76 |
| c1cnn2ncc(-c3ccnc(N4CCC45COC5)n3)c2c1 | binding |  | 1 µM | 68 |
| CN1CCN(c2cnc3c(C4CCN(C(=O)c5ccc(OC(F)(F)F)cc5N)CC4)ncnc3c2)CC1 | cell-free assay | competition with immobilised ligand | 1 µM | 100 |
| C[C@@H](c1ccc(-n2cnc3c(N)ncnc32)cc1)N1CCc2nn(C)c(Cc3ccccc3)c2C1=O | binding | competition with immobilised ligand | 0.1 µM | 83 |
| C[C@H](c1ccnc(Nc2nc3ccc(-c4cc(N(C)C)ncn4)cc3[nH]2)c1)N1CCN(C(=O)CC(F)(F)F)CC1 | cell-free assay | competition with immobilised ligand | 0.1 µM | 100 |
| c1cncc(-c2cccc(Nc3nccc(NC4CCCCC4)n3)c2)c1 | binding | competition with immobilised ligand | 10 µM | 68 |
| N[C@@H]1CCN(c2nccc(-c3cnn4ncccc34)n2)C1 | binding |  | 1 µM | 100 |
| O=C(NCC1CCOCC1)c1n[nH]cc1NC(=O)c1c(F)cccc1F | binding | competition with immobilised ligand | 1 µM | 82 |
| Cc1cnn2ncc(-c3ccnc(N(C)C)n3)c2c1 | binding |  | 1 µM | 84 |
| CC1=C(C#N)[C@@H](c2ccc3[nH]nc(C)c3c2)C(C#N)=C(c2ccc(Cl)cc2)N1 | cell-free assay | competition with immobilised ligand | 1 µM | 100 |
| CC1CCCN1c1nccc(-c2cnn3ncccc23)n1 (centres unmarked) | binding |  | 1 µM | 97 |
| CCS(=O)(=O)c1cc2cc(C[C@](O)(CC(C)(C)c3ccc(F)cc3C(N)=O)C(F)(F)F)[nH]c2cn1 | cell-free assay | competition with immobilised ligand | 1 µM | 95 |
| O=C(c1ccc(Nc2nccc(-c3cc4ccccc4s3)n2)cc1)N1CCC(N2CCCC2)CC1 | binding | competition with immobilised ligand | 1 µM | 94 |
| C[C@H](NC(=O)c1cnc2n1[C@](C)(Cc1ccc(C#N)cc1)C(=O)N2c1cc(Cl)c(F)c(Cl)c1)C(=O)NC1(c2ccccn2)CC1 | cell-free assay | competition with immobilised ligand | 1 µM | 88 |
| O=C(c1ccc(Nc2ncc(Cl)c(-c3ccc(Cl)s3)n2)cc1)N1CCC(N2CCCC2)CC1 | binding | competition with immobilised ligand | 1 µM | 68 |
